Converted amounts (≈) assume the structure as drawn. The source made the active and inactive calls. The calls are words filed in the database; no cut-off is given here.
Tests used:
[1] = molecular target: CDK2/Cyclin A2 (Homo sapiens) (UniProt P24941+P20248); experiment: Inhibition of CDK2/cyclin A (unknown origin); format: protein-complex assay
[2] = molecular target: Protein kinase C beta type (Homo sapiens) (UniProt P05771); experiment: Inhibition of PRKCB2 (unknown origin)
[3] = molecular target: Sodium-dependent dopamine transporter (Homo sapiens) (UniProt Q01959); experiment: Binding affinity to human dopamine transporter by radioligand binding assay
In short: (§1)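 CEREP panel binding measured by displacement of an antagonist radioligand.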

[4] = molecular target: Phosphatidylinositol 4-phosphate 3-kinase C2 domain-containing subunit alpha (Homo sapiens) (UniProt O00443); experiment: Inhibition of PIK3C2A (unknown origin)
[5] = molecular target: Beta-2 adrenergic receptor (Homo sapiens) (UniProt P07550); experiment: Binding affinity to human beta-2 adrenergic receptor by radioligand binding assay
In short: (§2)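 CEREP panel binding measured by displacement of an agonist radioligand.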

[6] = molecular target: cAMP-dependent protein kinase catalytic subunit alpha (Homo sapiens) (UniProt P17612); experiment: Inhibition of PRKACA (unknown origin)
[7] = molecular target: Tyrosine-protein kinase BTK (Homo sapiens) (UniProt Q06187); experiment: Inhibition of BTK (unknown origin)
[8] = molecular target: T1, Pyruvate kinase PKM (Homo sapiens, UniProt P14618); experiment: Activation of PKM2 in human Huh7 cells assessed as formation of enzyme tetramers; format: cell-based; details: Huh-7
[9] = molecular target: Glycogen synthase kinase-3 beta (Homo sapiens) (UniProt P49841); experiment: Inhibition of GSK3B (unknown origin)
[10] = molecular target: Mitogen-activated protein kinase kinase kinase kinase 4 (Homo sapiens) (UniProt O95819); experiment: Inhibition of MAP4K4 (unknown origin)
[11] = molecular target: MAP kinase p38 (Homo sapiens) (UniProt O15264+Q15759+Q16539+P53778); experiment: Inhibition of p38 (unknown origin); format: protein assay
[12] = molecular target: Serine/threonine-protein kinase Chk1 (Homo sapiens) (UniProt O14757); experiment: Inhibition of CHEK1 (unknown origin)
[13] = Intrinsic clearance in human liver microsomes; format: ADME, Microsome; details: read-out: CLH
[14] = molecular target: T1, Pyruvate kinase PKM; experiment: Activation of human PKM2 assessed as production of ATP at infinite concentration after 10 mins by lactate dehydrogenase-coupled enzyme assay relative to FBP
In short: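 Coupled to lactate dehydrogenase, NADH loss read as the drop in absorbance at 340 nm. Reaction: 2nM human PKM2 (cleaved N-term his, 1-531), 2 mM PEP, 0.35 mM NADH, 4 units/mL LDH in 50 mM Tris pH 7.5 with KCl and 5 mM MgCl2. Compound preincubated 10 minutes at 32 °C, then 0.5mM ADP starts the reaction. Duplicates; 10-point curves; asymptote max = % activation at infinite concentration.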

[15] = molecular target: MAP kinase-activated protein kinase 2 (Homo sapiens) (UniProt P49137); experiment: Inhibition of MAPKAPK2 (unknown origin)
[16] = molecular target: Aurora kinase A (Homo sapiens) (UniProt O14965); experiment: Inhibition of AURKA (unknown origin)
[17] = system: Salmonella typhimurium; experiment: Genotoxicity in Salmonella typhimurium by Ames test; format: toxicity, organism-based; details: salmonella enterica subsp. enterica serovar typhimurium
[18] = molecular target: Serine/threonine-protein kinase TAO2 (Homo sapiens) (UniProt Q9UL54); experiment: Inhibition of TAOK2 (unknown origin)
[19] = molecular target: Rho-associated protein kinase 1 (Homo sapiens) (UniProt Q13464); experiment: Inhibition of ROCK1 (unknown origin)
[20] = species on record: Homo sapiens; experiment: Binding affinity to L-type calcium channel diltiazem binding site (unknown origin) by radioligand binding assay
[21] = molecular target: Serine/threonine-protein kinase mTOR (Homo sapiens) (UniProt P42345); experiment: Inhibition of mTOR (unknown origin)
[22] = system: HT-29; experiment: Antiproliferative activity against human HT-29 cells at 10 uM after 5 days; format: functional; details: HT-29, 120 h
In short: (§3)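 Cells plated in Optimem-GlutaMax medium and cultured overnight before exposure to 10 µM compound. Viability measured with CytoTox-Glo after 5 days of treatment.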

[23] = molecular target: Hepatocyte growth factor receptor (Homo sapiens) (UniProt P08581); experiment: Inhibition of cMet (unknown origin)
[24] = Passive permeability from apical to basolateral side of dog RRCK cells; format: ADME, cell-based, Canis lupus familiaris, MDCKII-LE; details: MDCK, read-out: permeability
[25] = system: SNU-182; experiment: Antiproliferative activity against human SNU182 cells at 10 uM after 5 days; format: functional, cell-based; in short: as §3
[26] = molecular target: T1, Pyruvate kinase PKM; experiment: Activation of PKM2 in human Snu182 cells assessed as extracellular acidification rate at 10 uM after 18 hrs; format: cell-based
In short: (§4)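 Snu182 cells seeded at 12k/well in RPMI with 10% FBS and 2 mM glutamine, cultured overnight, then given 10 µM compound for 18 h at 37°C, 5% CO2. Medium switched to XF DMEM with 5 mM glucose plus 10 µM compound; OCR and ECAR measured on a Seahorse XF96 analyzer.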

[27] = system: HuH-1 (human); experiment: Antiproliferative activity against human HuH1 cells at 10 uM after 5 days
[28] = molecular target: Tyrosine-protein kinase ABL1 (Homo sapiens) (UniProt P00519); experiment: Inhibition of ABL1 (unknown origin)
[29] = molecular target: Tyrosine-protein kinase ZAP-70 (Homo sapiens) (UniProt P43403); experiment: Inhibition of ZAP70 (unknown origin)
[30] = molecular target: Insulin receptor (Homo sapiens) (UniProt P06213); experiment: Inhibition of INSR (unknown origin)
[31] = molecular target: Serine/threonine-protein kinase Sgk1 (Homo sapiens) (UniProt O00141); experiment: Inhibition of SGK (unknown origin)
[32] = species on record: Rattus norvegicus; experiment: Binding affinity to central-type benzodiazepine receptor in rat cerebral cortex; format: tissue-based
[33] = molecular target: Serine/threonine-protein kinase 26 (Homo sapiens) (UniProt Q9P289); experiment: Inhibition of MST4 (unknown origin)
[34] = molecular target: Serine/threonine-protein kinase MARK1 (Homo sapiens) (UniProt Q9P0L2); experiment: Inhibition of MARK1 (unknown origin)
[35] = molecular target: Serine/threonine-protein kinase Chk2 (Homo sapiens) (UniProt O96017); experiment: Inhibition of CHEK2 (unknown origin)
[36] = molecular target: T1, Pyruvate kinase PKM; experiment: Activation of PKM2 in human Snu182 cells assessed as oxygen consumption rate at 10 uM after 18 hrs; format: cell-based; in short: as §4
[37] = Kinetic solubility of the compound at pH 7.4; format: physicochemical; details: buffer, read-out: Kinetic_solubility
[38] = molecular target: Calcium/calmodulin-dependent protein kinase type II subunit alpha (Homo sapiens) (UniProt Q9UQM7); experiment: Inhibition of CAMK2A (unknown origin)
[39] = molecular target: High affinity nerve growth factor receptor (Homo sapiens) (UniProt P04629); experiment: Inhibition of NTRK1 (unknown origin)
[40] = molecular target: Mu-type opioid receptor (Homo sapiens) (UniProt P35372); experiment: Binding affinity to human mu opioid receptor by radioligand binding assay; in short: as §2
[41] = molecular target: D(1A) dopamine receptor (Homo sapiens) (UniProt P21728); experiment: Binding affinity to human dopamine D1 receptor by radioligand binding assay; in short: as §1
[42] = molecular target: Vascular endothelial growth factor receptor 2 (Homo sapiens) (UniProt P35968); experiment: Inhibition of KDR (unknown origin)

T1 sequence (P14618 2-531 limits assumed): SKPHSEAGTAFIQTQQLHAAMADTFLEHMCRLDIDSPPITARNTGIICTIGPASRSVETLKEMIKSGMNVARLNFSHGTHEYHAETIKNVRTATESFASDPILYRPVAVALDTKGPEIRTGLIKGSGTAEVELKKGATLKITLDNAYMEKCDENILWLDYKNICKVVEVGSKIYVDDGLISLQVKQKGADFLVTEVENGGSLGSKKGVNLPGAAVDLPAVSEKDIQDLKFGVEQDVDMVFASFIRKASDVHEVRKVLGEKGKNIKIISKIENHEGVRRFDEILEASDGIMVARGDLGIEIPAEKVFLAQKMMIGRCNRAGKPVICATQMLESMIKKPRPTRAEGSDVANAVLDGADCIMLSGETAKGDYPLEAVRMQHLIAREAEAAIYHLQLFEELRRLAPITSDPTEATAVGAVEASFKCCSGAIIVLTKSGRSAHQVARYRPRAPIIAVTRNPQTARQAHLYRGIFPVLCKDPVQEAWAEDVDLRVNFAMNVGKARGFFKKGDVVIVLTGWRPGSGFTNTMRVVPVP
Chain of Serine/threonine-protein kinase Sgk1 (Homo sapiens) (O00141 whole entry): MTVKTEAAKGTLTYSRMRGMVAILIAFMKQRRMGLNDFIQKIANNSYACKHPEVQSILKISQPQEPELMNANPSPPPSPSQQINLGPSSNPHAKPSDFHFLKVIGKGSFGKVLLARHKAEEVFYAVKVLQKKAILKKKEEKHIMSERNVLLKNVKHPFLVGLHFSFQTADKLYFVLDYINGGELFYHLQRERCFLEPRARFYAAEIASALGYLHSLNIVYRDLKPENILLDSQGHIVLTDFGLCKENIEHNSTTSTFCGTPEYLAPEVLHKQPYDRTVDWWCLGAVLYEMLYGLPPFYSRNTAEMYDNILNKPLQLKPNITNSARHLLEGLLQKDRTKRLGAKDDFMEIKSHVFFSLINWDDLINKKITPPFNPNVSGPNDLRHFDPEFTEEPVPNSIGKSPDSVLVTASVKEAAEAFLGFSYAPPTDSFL
Chain of Tyrosine-protein kinase ZAP-70 (Homo sapiens) (P43403 whole entry): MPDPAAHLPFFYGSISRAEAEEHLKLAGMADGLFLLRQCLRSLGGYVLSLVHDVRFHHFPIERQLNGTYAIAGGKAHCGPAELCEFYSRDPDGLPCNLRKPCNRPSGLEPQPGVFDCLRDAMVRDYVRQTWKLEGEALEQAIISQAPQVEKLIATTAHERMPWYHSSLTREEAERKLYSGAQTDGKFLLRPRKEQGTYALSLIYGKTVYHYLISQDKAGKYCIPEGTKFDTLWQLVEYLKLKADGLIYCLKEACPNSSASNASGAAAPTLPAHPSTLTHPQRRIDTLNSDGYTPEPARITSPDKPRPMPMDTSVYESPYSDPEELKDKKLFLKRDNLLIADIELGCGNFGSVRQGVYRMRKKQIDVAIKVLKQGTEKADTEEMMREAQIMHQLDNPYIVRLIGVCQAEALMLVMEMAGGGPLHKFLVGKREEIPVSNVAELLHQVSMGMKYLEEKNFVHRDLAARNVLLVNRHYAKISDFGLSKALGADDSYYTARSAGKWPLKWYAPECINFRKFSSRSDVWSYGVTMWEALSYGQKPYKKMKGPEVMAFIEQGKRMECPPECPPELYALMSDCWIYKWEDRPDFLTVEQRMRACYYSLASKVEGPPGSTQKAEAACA
Chain of Tyrosine-protein kinase BTK (Homo sapiens) (Q06187 whole entry): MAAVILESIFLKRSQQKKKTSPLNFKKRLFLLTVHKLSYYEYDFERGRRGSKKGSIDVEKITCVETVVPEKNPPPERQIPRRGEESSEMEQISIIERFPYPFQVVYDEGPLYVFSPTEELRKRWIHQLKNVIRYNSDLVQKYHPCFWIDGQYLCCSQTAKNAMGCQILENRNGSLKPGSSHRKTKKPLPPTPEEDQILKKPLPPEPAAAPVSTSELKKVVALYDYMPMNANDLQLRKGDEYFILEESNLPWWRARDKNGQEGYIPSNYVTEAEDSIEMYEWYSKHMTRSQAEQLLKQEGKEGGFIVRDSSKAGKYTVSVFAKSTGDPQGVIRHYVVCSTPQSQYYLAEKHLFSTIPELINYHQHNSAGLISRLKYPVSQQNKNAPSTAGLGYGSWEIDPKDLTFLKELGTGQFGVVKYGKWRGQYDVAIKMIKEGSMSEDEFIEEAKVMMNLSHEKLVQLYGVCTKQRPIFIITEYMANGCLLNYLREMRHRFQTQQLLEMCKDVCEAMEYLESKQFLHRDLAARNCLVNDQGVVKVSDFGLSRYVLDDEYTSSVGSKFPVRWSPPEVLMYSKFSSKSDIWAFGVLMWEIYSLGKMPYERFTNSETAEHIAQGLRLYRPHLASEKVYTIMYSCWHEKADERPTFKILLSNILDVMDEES
Chain of D(1A) dopamine receptor (Homo sapiens) (P21728 whole entry): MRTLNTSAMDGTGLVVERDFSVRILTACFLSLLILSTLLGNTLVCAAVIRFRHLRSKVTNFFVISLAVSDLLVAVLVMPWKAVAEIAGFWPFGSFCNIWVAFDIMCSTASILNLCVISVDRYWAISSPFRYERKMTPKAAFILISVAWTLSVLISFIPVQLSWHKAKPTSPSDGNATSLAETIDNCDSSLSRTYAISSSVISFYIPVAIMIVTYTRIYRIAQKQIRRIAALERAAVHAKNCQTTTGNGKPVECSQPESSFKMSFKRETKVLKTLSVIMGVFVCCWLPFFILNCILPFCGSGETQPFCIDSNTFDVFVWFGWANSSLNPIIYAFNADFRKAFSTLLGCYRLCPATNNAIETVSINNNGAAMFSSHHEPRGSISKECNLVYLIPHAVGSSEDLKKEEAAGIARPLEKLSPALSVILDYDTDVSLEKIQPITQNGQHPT
Chain of Serine/threonine-protein kinase 26 (Homo sapiens) (Q9P289 2-416 limits assumed): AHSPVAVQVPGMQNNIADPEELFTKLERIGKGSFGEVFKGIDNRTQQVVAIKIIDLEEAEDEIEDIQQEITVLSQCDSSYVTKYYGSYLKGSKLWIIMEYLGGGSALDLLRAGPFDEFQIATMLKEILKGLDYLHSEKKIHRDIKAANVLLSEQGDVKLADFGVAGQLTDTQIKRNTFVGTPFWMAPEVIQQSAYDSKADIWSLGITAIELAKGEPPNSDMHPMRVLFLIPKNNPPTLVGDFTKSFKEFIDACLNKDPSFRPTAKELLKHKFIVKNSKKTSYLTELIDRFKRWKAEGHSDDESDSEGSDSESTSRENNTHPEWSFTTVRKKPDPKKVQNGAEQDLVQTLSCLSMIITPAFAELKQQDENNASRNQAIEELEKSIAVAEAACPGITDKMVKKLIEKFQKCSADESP
Chain of Aurora kinase A (Homo sapiens) (O14965 whole entry): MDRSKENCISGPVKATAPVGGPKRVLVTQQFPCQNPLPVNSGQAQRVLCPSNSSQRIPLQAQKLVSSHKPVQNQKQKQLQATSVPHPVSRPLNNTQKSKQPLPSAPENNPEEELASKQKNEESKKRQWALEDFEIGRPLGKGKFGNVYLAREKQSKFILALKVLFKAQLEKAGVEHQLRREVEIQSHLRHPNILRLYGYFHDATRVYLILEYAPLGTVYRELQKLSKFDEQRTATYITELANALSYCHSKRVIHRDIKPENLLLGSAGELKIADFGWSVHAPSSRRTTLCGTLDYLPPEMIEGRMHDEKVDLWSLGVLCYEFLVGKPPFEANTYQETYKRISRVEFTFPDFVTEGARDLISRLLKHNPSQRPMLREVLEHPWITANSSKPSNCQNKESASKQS
Chain of Glycogen synthase kinase-3 beta (Homo sapiens) (P49841 whole entry, looked up): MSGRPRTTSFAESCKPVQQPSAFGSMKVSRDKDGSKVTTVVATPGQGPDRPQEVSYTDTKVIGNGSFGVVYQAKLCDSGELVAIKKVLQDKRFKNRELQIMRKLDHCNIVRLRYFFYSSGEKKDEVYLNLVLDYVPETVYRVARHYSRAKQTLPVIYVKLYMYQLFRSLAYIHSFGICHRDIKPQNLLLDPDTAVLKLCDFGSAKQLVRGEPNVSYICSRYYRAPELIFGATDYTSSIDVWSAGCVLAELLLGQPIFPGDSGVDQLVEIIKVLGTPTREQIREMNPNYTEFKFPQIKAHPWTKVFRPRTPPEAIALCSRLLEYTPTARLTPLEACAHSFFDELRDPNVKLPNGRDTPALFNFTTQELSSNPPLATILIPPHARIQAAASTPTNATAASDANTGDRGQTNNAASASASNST
Chain of Beta-2 adrenergic receptor (Homo sapiens) (P07550 whole entry, looked up): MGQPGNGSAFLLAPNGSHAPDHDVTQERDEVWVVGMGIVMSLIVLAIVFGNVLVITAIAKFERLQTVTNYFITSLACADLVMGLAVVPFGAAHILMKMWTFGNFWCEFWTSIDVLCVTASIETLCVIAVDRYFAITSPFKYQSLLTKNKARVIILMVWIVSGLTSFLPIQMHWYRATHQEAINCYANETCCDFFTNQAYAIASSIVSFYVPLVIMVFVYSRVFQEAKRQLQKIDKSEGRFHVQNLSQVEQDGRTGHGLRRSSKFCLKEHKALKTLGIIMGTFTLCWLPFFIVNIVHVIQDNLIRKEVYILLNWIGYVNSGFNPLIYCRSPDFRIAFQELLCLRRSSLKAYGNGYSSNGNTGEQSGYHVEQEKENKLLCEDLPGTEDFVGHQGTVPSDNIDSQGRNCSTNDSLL
Chain of Mu-type opioid receptor (Homo sapiens) (P35372 whole entry): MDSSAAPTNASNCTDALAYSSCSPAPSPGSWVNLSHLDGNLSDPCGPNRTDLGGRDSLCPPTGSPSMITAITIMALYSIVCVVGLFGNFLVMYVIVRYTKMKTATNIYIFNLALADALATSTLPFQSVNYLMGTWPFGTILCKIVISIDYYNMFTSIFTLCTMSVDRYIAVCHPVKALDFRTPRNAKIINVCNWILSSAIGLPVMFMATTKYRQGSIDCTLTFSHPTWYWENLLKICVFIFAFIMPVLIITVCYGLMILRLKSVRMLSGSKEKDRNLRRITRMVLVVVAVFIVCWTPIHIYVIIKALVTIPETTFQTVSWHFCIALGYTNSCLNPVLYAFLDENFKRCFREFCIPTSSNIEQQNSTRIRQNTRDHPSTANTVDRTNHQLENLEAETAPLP

Cc1cccc2nc(Cn3cnc4ccccc43)cc(=O)n12
inhibition [1]: inactive
inhibition [2]: inactive
Activity [3]: inactive
inhibition [4]: inactive
Activity [5]: inactive
inhibition [6]: inactive
inhibition [7]: inactive
Activity [8]: Active
inhibition [9]: inactive
inhibition [10]: inactive
inhibition [11]: inactive
inhibition [12]: inactive
microsomal CLint [13]: < 8 µL/min/mg
max activation [14]: 198%
inhibition [15]: inactive
inhibition [16]: inactive
Activity [17]: Non-toxic
inhibition [18]: inactive
inhibition [19]: inactive
Activity [20]: inactive
inhibition [21]: inactive
inhibition at 10 µM [22]: 2.83%
inhibition [23]: inactive
Papp A→B [24]: 20.5 ×10⁻⁶ cm/s
Activity [25]: inactive
Activity [26]: 109%
Activity [27]: inactive
inhibition [28]: inactive
inhibition [29]: inactive
inhibition [30]: inactive
inhibition [31]: inactive
Activity [32]: inactive
inhibition [33]: inactive
inhibition [34]: inactive
inhibition [35]: inactive
Activity [36]: 101%
solubility kinetic [37]: 178 µM (≈ 51.7 µg/mL)
inhibition [38]: inactive
inhibition [39]: inactive
Activity [40]: inactive
Activity [41]: inactive
inhibition [42]: inactive

From ChEMBL document CHEMBL2385076, “Discovery of 2-((1H-benzo[d]imidazol-1-yl)methyl)-4H-pyrido[1,2-a]pyrimidin-4-ones as novel PKM2 activators” (Bioorg Med Chem Lett, 2013)
